Data set [1] in a line: Intrinsic clearance in mouse liver microsomes assessed as glucuronidation during phase 2 measured per mg of protein. Type of data set: ADME, Microsome.
Data set [2] relates to CEM-SS. Briefly: Cytotoxicity against human CEM-SS cells assessed as cell death after 6 days by MTS assay. The format is cell-based. The note with it: 144 h. The method, boiled down: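 Dose-response format in CEM-SS cells exposed to compound alone (toxicity control wells) alongside the HIV-1 IIIB cytoprotection plates. Incubation was 6 days and viability was measured by MTS. CC50 is the concentration giving 50% cell death, determined from the dose-response data.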
On the technique in general: Tetrazolium assays rely on reduction of a dye to a coloured formazan, in cell work by metabolically active cells.

Data set [3] is described as follows: Therapeutic index, ratio of CC50 for human CEM-SS cells to EC50 for HIV1 3B infected in human CEM-SS cells. Type of data set: toxicity, cell-based. To be noted: read-out: Ratio CC50/EC50.
The subject of data set [4] is Human immunodeficiency virus 1. Put plainly: Antiviral activity against HIV1 3B infected in human CEM-SS cells assessed as reduction of virus-induced cytopathic effect after 6 days by MTS assay. The format is functional, organism-based. The note with it: Human immunodeficiency virus 1, 3B, 144 h. (In general: Damage to the host cells serves as the signal in cytopathic effect assays.)

Data set [5] can be described thus: Intrinsic clearance in human liver microsomes assessed as glucuronidation during phase 2 measured per mg of protein.
In data set [6] the test system is CEM-SS. Briefly: Cytotoxicity against human CEM-SS cells assessed as cell viability at 10 uM after 6 days by MTS assay. The format is cell-based. To be noted: 144 h. The method, boiled down:
(§1)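 Single-concentration screen (10 μM) in CEM-SS cells infected with pre-titered HIV-1 IIIB, sized so virus control wells lose 70–95% viability. Incubation was 6 days and read-out was by MTS. Percent CPE reduction was calculated against virus control wells (cells plus virus). Percent viability was calculated against cell-only control wells. Plates included compound toxicity and colorimetric controls, and AZT as positive control.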

A short description of data set [7]: Half life in human plasma. The format is ADME, cell-free.
Data set [8] can be described thus: Plasma protein binding in mouse. Type of data set: ADME, cell-free.
A short description of data set [9]: Intrinsic clearance in human liver microsomes during phase 1 measured per mg of protein. The format is ADME, Microsome.
Data set [10] in a line: Half life in mouse plasma. The format is ADME, cell-free.
For data set [11], the system named is Human immunodeficiency virus 1. Briefly: Antiviral activity against HIV1 infected in human P4R5 cells assessed as reduction of virus replication preincubated with cells for 24 hrs followed by viral infection for 48 hrs by 4-methylumbelliferylgalactoside-based MAGI assay. The format is functional, organism-based.
Data set [12] in a line: Half life of the compound in DPBS. The format is physicochemical.
The target in data set [13] is Human immunodeficiency virus type 1 integrase (Human immunodeficiency virus 1, UniProt Q7ZJM1). Put plainly: Inhibition of HIV1 recombinant integrase expressed in Escherichia coli using [32P]-labeled oligonucleotide as substrate after 60 mins by strand transfer activity assay.
A short description of data set [14]: Plasma protein binding in human. Type of data set: ADME, cell-free.
Data set [15] deals with Human immunodeficiency virus 1. Briefly: Antiviral activity against HIV1 3B infected in human CEM-SS cells assessed as reduction of virus-induced cytopathic effect at 10 uM after 6 days by MTS assay. Type of data set: functional. Further details: scale not given: the % may be the effect or the level left. The method, boiled down: as §1
Data set [16] has as its target Human immunodeficiency virus type 1 reverse transcriptase (Human immunodeficiency virus 1, UniProt Q72547). Briefly: Inhibition of RNase H activity of full length HIV1 reverse transcriptase using RNA-DNA duplex HTS-1 substrate.
Data set [17] is described as follows: Aqueous solubility of the compound in DPBS. Type of data set: physicochemical. The note with it: buffer.
Data set [18] concerns Human immunodeficiency virus 1. Put plainly: Fold resistance, ratio of EC50 for raltegravir-resistant HIV1 1556-1 expressing integrase Y143C mutant to EC50 for HIV1 expressing wild-type integrase. Type of data set: functional.
Data set [19] deals with Human immunodeficiency virus 1. Put plainly: Fold resistance, ratio of EC50 for raltegravir-resistant HIV1 4736-2 expressing integrase N155H mutant to EC50 for HIV1 expressing wild-type integrase. The format is functional.
In data set [20] the test system is Human immunodeficiency virus 1. Put plainly: Fold resistance, ratio of EC50 for raltegravir-resistant HIV1 8070-1 expressing integrase G140S/Y143H/Q148H mutant to EC50 for HIV1 expressing wild-type integrase. The format is functional.
Data set [21] relates to Human immunodeficiency virus 1. Briefly: Fold resistance, ratio of EC50 for raltegravir-resistant HIV1 8070-2 expressing integrase G140S/Q148H mutant to EC50 for HIV1 expressing wild-type integrase. Type of data set: functional.

Consider 9 molecules from ChEMBL document CHEMBL4477212 (J Med Chem, 2016).

Each structure is given as a SMILES string. Converted amounts (≈) assume the structure as drawn. A value given as a limit tells only on which side of the number the result lay.

By CC50 is commonly meant the concentration that lowers cell viability or growth by half. The EC50 is the midpoint of the concentration-response curve. One may read the half-life as the time in which the quantity being followed falls by half. The term IC50 denotes the concentration that gives 50% inhibition. What is called solubility is the dissolved amount per volume that the medium holds.

Human immunodeficiency virus type 1 integrase, sequence (Q7ZJM1 whole entry): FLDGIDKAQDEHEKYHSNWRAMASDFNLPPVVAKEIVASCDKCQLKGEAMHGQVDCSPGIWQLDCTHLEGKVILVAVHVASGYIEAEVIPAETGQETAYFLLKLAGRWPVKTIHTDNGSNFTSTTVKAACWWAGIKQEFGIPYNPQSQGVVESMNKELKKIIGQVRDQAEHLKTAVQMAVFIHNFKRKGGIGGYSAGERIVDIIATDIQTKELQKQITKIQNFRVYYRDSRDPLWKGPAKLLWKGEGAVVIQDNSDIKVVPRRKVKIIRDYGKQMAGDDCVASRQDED

As for `CNc1[nH]c(=O)n(O)c(=O)c1C(=O)NCc1ccccc1`, the figures for the CLH in data set [1], in [5] and in data set [9] were 500 µL/min/mg, 51 µL/min and 0.8 µL/min/mg, respectively. For the same molecule, the CC50 in [2] was determined as 58 µM. Besides, in [3], the selectivity ratio was found to be 70. Further, the EC50 amounted to 830 nM in data set [4] and 3700 nM in data set [11]. The Activity in [6] was 98%; in data set [15], 100%. Moreover, the t1/2 in [7] and in data set [10] was greater than 24 h each time. The PPB in [8] stood at 70.9%; in data set [14] it was 99.2%. In data set [12], this molecule returned a half-life greater than 1440 min. Besides, the results for the 50% inhibitory concentration (IC50) in data set [13] and in [16] were 80 nM and 61 nM, respectively. In [17], this molecule returned a solubility of 138 µM (≈ 40.1 µg/mL).

As to `CCNc1[nH]c(=O)n(O)c(=O)c1C(=O)NCc1ccc(C)c(F)c1`, the CLH was 1342 µL/min/mg in data set [1], 357 µL/min in data set [5] and less than 0.1 µL/min/mg in data set [9]. Also, in data set [2], the CC50 amounted to 20 µM. The selectivity ratio in data set [3] turned out to be 130. Besides, the EC50 in data set [4] was 150 nM; in data set [11] it was 1300 nM. The Activity in data set [6] and in data set [15] was 100% each time. The t1/2 in data set [7] and in data set [10] was greater than 24 h each time. The PPB is 95.9% in data set [8] and 98.9% in [14]. This molecule also displayed a half-life in data set [12] greater than 1440 min. Also, the figures for the IC50 in data set [13] and in data set [16] were 51 nM and 20 nM, respectively. In addition, in data set [17], the solubility came out at 81 µM (≈ 27.2 µg/mL).

For `CCNc1[nH]c(=O)n(O)c(=O)c1C(=O)NCc1ccc(F)cc1`, the CLH in [1] was 1240 µL/min/mg; in data set [9] it was less than 0.1 µL/min/mg. Also, the half-maximal cytotoxic concentration (CC50) in [2] was found to be 19 µM. For the same molecule, the selectivity ratio in data set [3] is 580. In addition, the EC50 in [4] worked out at 33 nM; in [11], 90 nM. The Activity in data set [6] was 99%; in data set [15], 100%. Besides, the t1/2 in [7] and in data set [10] was greater than 24 h in each case. Besides, the PPB in data set [8] was found to be 86.5%; in [14] it was 99.4%. Moreover, in data set [12], the half-life was greater than 1440 min. Besides, the IC50 in data set [13] came to 49 nM; in [16], 11 nM. The molecule also registered a solubility in [17] of 150 µM (≈ 48.3 µg/mL).

As for `CCNc1[nH]c(=O)n(O)c(=O)c1C(=O)NCc1ccc(F)c(F)c1`, the CC50 in [2] came to 21 µM. Moreover, the selectivity ratio in data set [3] is 430. Also, the EC50 in data set [4] amounted to 49 nM; in [11], 300 nM. Besides, the Activity in data set [6] and in data set [15] was 100% each time. Further, the IC50 amounted to 77 nM in data set [13] and 26 nM in data set [16].

With `CCNc1[nH]c(=O)n(O)c(=O)c1C(=O)NCc1cccc(Cl)c1F`, the CLH is 1065 µL/min/mg in [1] and less than 0.1 µL/min/mg in [9]. Also, the “Ratio EC50” value in data set [18] stood at 0.4; in [19], 2.4; in data set [20], 6.3; in [21] it was 13. Also, the CC50 in data set [2] is 18 µM. For the same molecule, the selectivity ratio in data set [3] came to 1200. Moreover, the values for the EC50 in data set [4] and in data set [11] were 15 nM and 300 nM, respectively. The Activity in [6] and in data set [15] was 100% in each case. The t1/2 in data set [7] and in data set [10] was greater than 24 h throughout. Further, the PPB in data set [8] was found to be 94%; in data set [14], 98.4%. The same molecule yielded a half-life in data set [12] greater than 1440 min. Besides, the IC50 worked out at 21 nM in data set [13] and 29 nM in data set [16]. Moreover, the solubility in [17] turned out to be 11 µM (≈ 3.92 µg/mL).

Regarding `CCNc1[nH]c(=O)n(O)c(=O)c1C(=O)NCc1ccccc1`, the figures for the CLH in [1], in data set [5] and in data set [9] were 732 µL/min/mg, 355 µL/min and less than 0.1 µL/min/mg, respectively. Further, the CC50 in [2] came to 23 µM. In addition, the selectivity ratio in data set [3] is 380. Besides, the EC50 in [4] is 61 nM; in data set [11], 300 nM. The Activity in data set [6] and in data set [15] was 100% in each case. Besides, the t1/2 in [7] and in [10] was greater than 24 h each time. The figures for the PPB in [8] and in data set [14] were 83.9% and 99.1%, respectively. This molecule had a half-life in data set [12] greater than 1440 min. In addition, the IC50 in data set [13] was 33 nM; in data set [16], 42 nM. Moreover, the solubility in data set [17] amounted to 1091 µM (≈ 332 µg/mL).

As to `CCNc1[nH]c(=O)n(O)c(=O)c1C(=O)NCc1ccc(F)cc1F`, the CC50 in data set [2] came out at 47 µM. Also, in [3], the selectivity ratio was 1500. The EC50 in [4] was 32 nM; in data set [11], 70 nM. Further, the Activity in data set [6] came out at 92%; in data set [15], 100%. Moreover, the results for the IC50 in data set [13] and in data set [16] were 48 to 68 nM and 10 nM, respectively.

With `CCNc1[nH]c(=O)n(O)c(=O)c1C(=O)NCc1ccc(Cl)c(F)c1`, the CC50 in data set [2] came out at 19 µM. For the same molecule, the EC50 was found to be 190 nM in data set [4] and 800 nM in data set [11]. In addition, the Activity in data set [6] and in [15] was 100% each time. The IC50 in data set [13] came to 120 nM; in data set [16], 22 nM.

For the molecule `Cc1cn([C@H]2C[C@H](N=[N+]=[N-])[C@@H](CO)O2)c(=O)[nH]c1=O` [ZIDOVUDINE], the “Ratio EC50” value in [18] is given as 1.4; in data set [19], 0.7; in data set [20], 0.9; in data set [21], 0.5.
